Assay results taken from ChEMBL document CHEMBL3865800, “Design, synthesis and biological evaluation of 4-anilinoquinazoline derivatives as new c-myc G-quadruplex ligands” (Eur J Med Chem, 2016).
Blank lines part the entries; values can stand above or below the molecule they belong to. Activity calls are given as the source filed them. The rule behind the calls is not given here.

What was measured:
[1] = Cell cycle arrest in human HeLa cells assessed as accumulation at G0/G1 phase after 24 hrs by propidium iodide based FACS analysis (reference value: 30.8 %); assay type: functional
[2] = system: HeLa; experiment: Binding affinity to c-myc G-quadruplex DNA in human HeLa cells assessed as inhibition of c-myc transcription after 3 hrs by RT-PCR analysis; assay type: cell-based
In short: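 HeLa (2×10^5/well) treated 3 h with 1.25–10 μM or DMSO; total RNA oligo-dT primed, M-MLV reverse transcribed (70 °C 10 min; 42 °C 1 h; 70 °C 15 min); c-myc and β-actin (internal control) amplified by real-time PCR, products run on 1.5% agarose.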

[3] = Cytotoxicity against human Raji cells assessed as reduction in cell viability after 48 hrs by MTT assay; assay type: functional, cell-based
[4] = Binding affinity to 5'-FPu22T-3'-labelled c-myc G-quadruplex DNA (unknown origin) assessed as change in melting temperature by FRET assay
In short: (§1)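 Fluorescence melting on real-time PCR instrument; 0.4 μM labelled oligonucleotide (FPu22T or duplex-forming F10T), ligand 2.0 μM, in 10 mM Tris-HCl pH 7.4 with 10 or 60 mM KCl; ex 470/em 530 nm at 1 °C steps over 37–99 °C, 30 s equilibration each; ΔTm = Tm(DNA+ligand) − Tm(DNA).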

[5] = Cell cycle arrest in human HeLa cells assessed as accumulation at G2/M phase at 2.5 uM after 48 hrs by propidium iodide based FACS analysis (reference value: 33.7 %); assay type: functional
[6] = Cell cycle arrest in human HeLa cells assessed as accumulation at G2/M phase at 1.25 uM after 48 hrs by propidium iodide based FACS analysis (reference value: 33.7 %); assay type: functional
[7] = Cytotoxicity against mouse primary mesangial cells assessed as reduction in cell viability after 48 hrs by MTT assay; assay type: toxicity
[8] = Binding affinity to biotinylated double stranded DNA (unknown origin) after 240 secs by SPR assay
In short: (§2)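 SPR: biotinylated Pu22 and biotinylated duplex folded in 50 mM Tris-HCl pH 7.4, 150 mM KCl, 0.005% Tween20, captured (~1000 RU) on separate flow cells with a blank reference; ligand 0.0625–10 μM in running buffer, 240 s association then 240 s dissociation at 25 °C; equilibrium KD derived.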

[9] = Cytotoxicity against human A549 cells assessed as reduction in cell viability after 48 hrs by MTT assay; assay type: functional, cell-based; settings: A549, 48 h
[10] = Cell cycle arrest in human HeLa cells assessed as accumulation at G2/M phase after 48 hrs by propidium iodide based FACS analysis (reference value: 46.1 %); assay type: functional
[11] = system: HeLa; experiment: Binding affinity to c-myc G-quadruplex DNA in human HeLa cells assessed as reduction in c-myc gene expression at 1.25 to 10 uM after 6 hrs by Western blot analysis; assay type: cell-based
In short: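 HeLa treated 6 h at 0–10 μM; lysates BCA-quantified, 20 μg protein on 12% SDS–PAGE, transferred to nitrocellulose, blocked in 5% BSA/TBS-Tween; probed with anti-c-myc and anti-GAPDH (loading control), HRP secondary, chemiluminescent detection.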

[12] = organism: Mus musculus; experiment: Cytotoxicity against mouse primary mesangial cells assessed as cell growth inhibition at 1.25 to 10 uM after 80 hrs by RTCA assay; assay type: toxicity, cell-based
[13] = Binding affinity to F10T duplex DNA (unknown origin) assessed as change in melting temperature by FRET assay; in short: as §1
[14] = system: HeLa; experiment: Cytotoxicity against human HeLa cells assessed as cell growth inhibition at 1.25 to 10 uM after 80 hrs by RTCA assay; assay type: functional, cell-based
[15] = Cell cycle arrest in human HeLa cells assessed as accumulation at S phase at 2.5 uM after 48 hrs by propidium iodide based FACS analysis (reference value: 28.6 %); assay type: functional
[16] = Cell cycle arrest in human HeLa cells assessed as accumulation at G0/G1 phase at 2.5 uM after 48 hrs by propidium iodide based FACS analysis (reference value: 35.9 %); assay type: functional
[17] = Cell cycle arrest in human HeLa cells assessed as accumulation at G2/M phase after 12 hrs by propidium iodide based FACS analysis (reference value: 46.1 %); assay type: functional
[18] = Cell cycle arrest in human HeLa cells assessed as accumulation at S phase at 5 uM after 48 hrs by propidium iodide based FACS analysis (reference value: 28.6 %); assay type: functional
[19] = Selectivity ratio of Kd for double stranded DNA (unknown origin) to Kd for biotinylated 5'-Pu22-3'-labelled c-myc G-quadruplex DNA
[20] = Cell cycle arrest in human HeLa cells assessed as accumulation at G0/G1 phase after 12 hrs by propidium iodide based FACS analysis (reference value: 30.8 %); assay type: functional
[21] = Drug uptake in human HeLa cells at 10 uM after 48 hrs
[22] = Cell cycle arrest in human HeLa cells assessed as accumulation at S phase after 48 hrs by propidium iodide based FACS analysis (reference value: 23.1 %); assay type: functional
[23] = Cell cycle arrest in human HeLa cells assessed as accumulation at G0/G1 phase at 1.25 uM after 48 hrs by propidium iodide based FACS analysis (reference value: 35.9 %); assay type: functional
[24] = Cell cycle arrest in human HeLa cells assessed as accumulation at G0/G1 phase at 5 uM after 48 hrs by propidium iodide based FACS analysis (reference value: 35.9 %); assay type: functional
[25] = Cell cycle arrest in human HeLa cells assessed as accumulation at G2/M phase after 24 hrs by propidium iodide based FACS analysis (reference value: 46.1 %); assay type: functional
[26] = Cell cycle arrest in human HeLa cells assessed as accumulation at S phase after 24 hrs by propidium iodide based FACS analysis (reference value: 23.1 %); assay type: functional
[27] = Cell cycle arrest in human HeLa cells assessed as accumulation at S phase after 12 hrs by propidium iodide based FACS analysis (reference value: 23.1 %); assay type: functional
[28] = Binding affinity to 5'-Pu22-3' c-myc G-quadruplex DNA (unknown origin) assessed as induction of parallel c-myc G-quadruplex conformation at 2 equiv after 6 hrs in absence of KCl by CD-spectroscopic analysis
In short: (§3)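 Pu22 at 3 μM final in 10 mM Tris-HCl buffer with ligand at 2 equiv, with 100 mM KCl or without KCl; heated 95 °C 5 min, slowly cooled, held ≥6 h; CD spectra 230–330 nm, 1 mm quartz cell, 1 nm bandwidth and step, 0.5 s/point, average of two scans.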

[29] = Binding affinity to biotinylated 5'-Pu22-3'-labelled c-myc G-quadruplex DNA (unknown origin) after 240 secs by SPR assay; in short: as §2
[30] = Binding affinity to 5'-FPu22T-3'-labelled c-myc G-quadruplex DNA (unknown origin) assessed as change in melting temperature at 2 uM in presence ds26 DNA of by FRET assay
In short: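 FRET melting of 0.4 μM labelled FPu22T with ligand 2.0 μM, alone or with 10-fold (4 μM), 50-fold (20 μM) or 100-fold (40 μM) excess unlabelled duplex ds26 as competitor; Tris-HCl 10 mM pH 7.4 with 10 or 60 mM KCl; ex 470/em 530 nm read every 1 °C from 37–99 °C, 30 s hold; ΔTm = Tm(DNA+ligand) − Tm(DNA).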

[31] = Cytotoxicity against human CA46 cells assessed as reduction in cell viability after 48 hrs by MTT assay; assay type: functional, cell-based; settings: CA46, 48 h
[32] = Cell cycle arrest in human HeLa cells assessed as accumulation at G0/G1 phase after 48 hrs by propidium iodide based FACS analysis (reference value: 30.8 %); assay type: functional
[33] = Binding affinity to 5'-Pu22-3' c-myc G-quadruplex DNA (unknown origin) assessed as maintainance of parallel c-myc G-quadruplex conformation at 2 equiv after 6 hrs in presence of KCl by CD-spectroscopic analysis; in short: as §3
[34] = Cell cycle arrest in human HeLa cells assessed as accumulation at G2/M phase at 5 uM after 48 hrs by propidium iodide based FACS analysis (reference value: 33.7 %); assay type: functional
[35] = Cell cycle arrest in human HeLa cells assessed as accumulation at S phase at 1.25 uM after 48 hrs by propidium iodide based FACS analysis (reference value: 28.6 %); assay type: functional
[36] = Cytotoxicity against human HeLa cells assessed as reduction in cell viability after 48 hrs by MTT assay; assay type: functional, cell-based

- ΔTm [4]: 19.6 °C
- Kd [8]: > 10 µM
- ΔTm [13]: 0.8 °C
- Selectivity ratio [19]: > 47.6
- Drug uptake [21]: Active
- Activity [28]: Active
- Kd [29]: 0.21 µM
- Activity [30]: Active
- Activity [33]: Active
Structure (SMILES): CCN(CC)CCC(=O)Nc1ccc(Nc2nc(-c3ccccc3NC(=O)CCN(CC)CC)nc3ccccc23)cc1
- Activity [1]: 43.5%
- inhibition [2]: Dose-dependent effect
- IC50 [3]: 3.1 µM
- Activity [5]: 18.4%
- Activity [6]: 22.2%
- IC50 at 48 h [7]: 13.1 µM
- IC50 [9]: 5.9 µM
- Activity [10]: 22.1%
- inhibition [11]: Active
- Activity [12]: Non-Toxic
- growth inhibition (GI) [14]: Active
- Activity [15]: 30.2%
- Activity [16]: 48.9%
- Activity [17]: 38.8%
- Activity [18]: 29%
- Activity [20]: 41.8%
- Activity [22]: 16.8%
- Activity [23]: 48.4%
- Activity [24]: 54.8%
- Activity [25]: 38.1%
- Activity [26]: 18.4%
- Activity [27]: 19.4%
- IC50 [31]: 6.5 µM
- Activity [32]: 61.1%
- Activity [34]: 12.7%
- Activity [35]: 26.4%
- IC50 [36]: 4.4 µM

- ΔTm [4]: 13.3 °C
- Kd [8]: > 10 µM
- ΔTm [13]: 0.6 °C
- Selectivity ratio [19]: > 62.5
- Drug uptake [21]: Active
- Activity [28]: Active
- Kd [29]: 0.16 µM
- Activity [30]: Active
- Activity [33]: Active
Structure (SMILES): O=C(CN1CCCC1)Nc1ccc(Nc2nc(-c3ccccc3NC(=O)CN3CCCC3)nc3ccccc23)cc1
- IC50 [3]: 1.9 µM
- IC50 at 48 h [7]: 16.5 µM
- IC50 [9]: 18.7 µM
- IC50 [31]: 1.8 µM
- IC50 [36]: 2.9 µM

- ΔTm [4]: 17.9 °C
- Kd [8]: > 10 µM
- ΔTm [13]: 1.4 °C
- Selectivity ratio [19]: > 45.4
- Activity [28]: Active
- Kd [29]: 0.22 µM
- Activity [30]: Active
- Activity [33]: Active
Structure (SMILES): O=C(CCN1CCCCC1)Nc1ccc(Nc2nc(-c3ccccc3NC(=O)CCN3CCCCC3)nc3ccccc23)cc1
- IC50 [3]: 1.3 µM
- IC50 at 48 h [7]: 6.3 µM
- IC50 [9]: 7.5 µM
- IC50 [31]: 4.5 µM
- IC50 [36]: 7.4 µM

- ΔTm [4]: 14.2 °C
- Kd [8]: > 10 µM
- ΔTm [13]: 0.9 °C
- Selectivity ratio [19]: > 50
- Drug uptake [21]: Active
- Activity [28]: Active
- Kd [29]: 0.2 µM
- Activity [30]: Active
- Activity [33]: Active
Structure (SMILES): O=C(CCN1CCCC1)Nc1ccc(Nc2nc(-c3ccccc3NC(=O)CCN3CCCC3)nc3ccccc23)cc1
- IC50 [3]: 4 µM
- IC50 at 48 h [7]: 23.3 µM
- IC50 [9]: 26.6 µM
- IC50 [31]: 7.2 µM
- IC50 [36]: 7 µM
